According to ChEMBL document CHEMBL1773032, “Pierreiones A-D, solid tumor selective pyranoisoflavones and other cytotoxic constituents from Antheroporum pierrei” (J Nat Prod, 2011):

Experiments:
MC-38 [1] = assay: Selective toxicity against mouse C38 cells assessed as differential zone units at 0.24 ug/mL by disk diffusion soft agar colony formation assay relative to mouse L1210 cells; assay type: functional
Outline: (§1)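 Disk diffusion soft agar colony-formation assay with murine Colon 38 (colon adenocarcinoma) and L1210 (lymphocytic leukemia) cells. The zone of inhibited colony formation around each disk is measured in zone units, where 200 zone units = 6 mm. Selectivity is the solid tumor minus leukemia zone difference.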

HCT-116 = assay: Cytotoxicity against human HCT116 cells measured per disk after 5 days by hemocytometer counting; assay type: functional, cell-based
Outline: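 HCT-116 cells seeded at 5 × 10^4 cells per T25 flask in RPMI-1640 with 15% FBS, 1% penicillin-streptomycin and 1% glutamine, 37 °C, 5% CO2. Drug added at several concentrations on day 3, then incubated 120 h (5 d). Cells trypsinized, washed and resuspended in HBSS, counted by hemocytometer. Counts normalized to untreated control to give IC50.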

MC-38 [2] = assay: Selective toxicity against mouse C38 cells assessed as differential zone units at 0.26 ug/mL by disk diffusion soft agar colony formation assay relative to mouse L1210 cells; assay type: functional
Outline: (§2)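 Murine Colon 38 and leukemia L1210 cells tested in the disk diffusion soft agar colony formation assay. Differential cytotoxicity expressed as the difference in inhibition zone size between the two lines, in zone units (200 zone units = 6 mm).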

MC-38 [3] = assay: Selective toxicity against mouse C38 cells assessed as differential zone units at 1.9 ug/mL by disk diffusion soft agar colony formation assay relative to mouse L1210 cells; assay type: functional; outline: as §2
MC-38 [4] = assay: Selective toxicity against mouse C38 cells assessed as differential zone units at 66 ug/mL by disk diffusion soft agar colony formation assay relative to mouse L1210 cells; assay type: functional; outline: as §2
MC-38 [5] = assay: Selective toxicity against mouse C38 cells assessed as differential zone units at 68 ug/mL by disk diffusion soft agar colony formation assay relative to mouse L1210 cells; assay type: functional; outline: as §2
MC-38 [6] = assay: Selective toxicity against mouse C38 cells assessed as differential zone units at 0.23 ug/mL by disk diffusion soft agar colony formation assay relative to mouse L1210 cells; assay type: functional; outline: as §1

SMILES | IC50 (HCT-116) [µg] | other results
COc1cc2c(cc1OC)[C@]1(O)C(=O)c3ccc4c(c3O[C@@H]1CO2)C=CC(C)(C)O4 [TEPHROSIN] | 0.04 | Activity (MC-38 [1]): 550 Zone units
C=C(C)[C@H]1Cc2c(ccc3c2O[C@@H]2COc4cc(OC)c(OC)cc4[C@]2(O)C3=O)O1 [ROTENOLONE] | 0.055 | Activity (MC-38 [2]): 450 Zone units
COc1cc(-c2coc3cc4c(cc3c2=O)C=CC(C)(C)O4)ccc1OCC=C(C)C [PIERREIONE D] | 30 | Activity (MC-38 [3]): 600 Zone units
COc1cc(-c2coc3cc4c(cc3c2=O)C=CC(C)(C)O4)ccc1OC[C@@H](O)C(C)(C)O [PIERREIONE B] | 18 | Activity (MC-38 [4]): 300 Zone units
COc1cc(-c2coc3cc4c(c(OC)c3c2=O)C=CC(C)(C)O4)ccc1OCC=C(C)C [PIERREIONE C] | > 46 | –
COc1cc(-c2coc3cc4c(c(OC)c3c2=O)C=CC(C)(C)O4)ccc1OC[C@@H](O)C(C)(C)O [PIERREIONE A] | 7.5 | Activity (MC-38 [5]): 300 Zone units
C=C(C)[C@H]1Cc2c(ccc3c2O[C@@H]2COc4cc(OC)c(OC)cc4[C@@H]2C3=O)O1 [ROTENONE] | 0.045 | Activity (MC-38 [6]): 500 Zone units
